TDP2 inh: blocks human TDP2 phosphodiesterase activity | hit rate 0.34% among 370,000 | recombinant TDP2, T5PNP hydrolysis, p-nitrophenol absorbance 415 nm | O95551 | inhibition, % at 12.8 µM;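 active means inhibition above the mean of all tested compounds plus 3 SD, set per campaign, cut at about 25% in these data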;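 further: 0% = DMSO with enzyme and 100% = buffer with substrate but no TDP2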
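Assay system: recombinant human TDP2 / Reagent: T5PNP substrate at 5 mM, a TopII-DNA adduct mimic / Measured by: epi absorbance from released p-nitrophenol / Evaluation: % inhibition relative to enzyme-containing and enzyme-free wells / Control set: enzyme-free and DMSO wells / Replicates: each compound tested once, singlicate / Schedule: enzyme reaction with compound for 2 h at 37 °C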
UHRF1 binding: human UHRF1 methylated DNA binding inhibitors | AID 687016 | hit rate 0.75% among 370,000 | inhibition, % at 4.4 µM | Q96T88 | UHRF1 binding to methylated oligo, TR-FRET; in the data active means inhibition above about 21%;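 further: UHRF1 SRA domain binding a hemimethylated CpG hairpin DNA probe; 0% = median of test compound wells and 100% = reference inhibitor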
NSD2 HMT inh: blocks human histone methyltransferase NSD2 | O96028 | NSD2 peptide methylation, AlphaScreen, 120 min | inhibition, % at 12.5 µM | hit rate 0.54% among 310,000; in the data active means inhibition above about 50%
LEDGF integ inh: blocks HIV-1 LEDGF/p75-dependent DNA integration; TR-FRET IN-LEDGF/p75 DNA integration, Eu/Cy5; inhibition, % at 3.7 µM; hit rate 0.64% among 370,000; AID 743269;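 active means inhibition above the screen-wide mean plus 3 SD, cut at about 13% in these data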;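 further: signal is the Cy5 over europium emission ratio at 671 and 618 nm; 0% = plate median of compound wells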
CASP6 VEID inh: blocks human caspase-6 cleavage activity; inhibition, % at 12.5 µM; hit rate 0.53% among 350,000; P55212; purified caspase-6, Z-VEID-R110 cleavage fluorescence;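 active means mean inhibition across replicates at least about 35%, with every replicate also reaching that limit, limit read from the data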;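 further: 0% = median of neutral control wells and 100% = no fluorescence left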
MBD2 inh: blocks human MBD2 binding to methylated DNA; hit rate 0.31% among 370,000; Q9UBB5; TR-FRET, MBD2 binding to methylated oligonucleotide; inhibition, % at 4.4 µM; in the data active means inhibition above about 13%
Target sequence (Q9UBB5 whole entry, looked up): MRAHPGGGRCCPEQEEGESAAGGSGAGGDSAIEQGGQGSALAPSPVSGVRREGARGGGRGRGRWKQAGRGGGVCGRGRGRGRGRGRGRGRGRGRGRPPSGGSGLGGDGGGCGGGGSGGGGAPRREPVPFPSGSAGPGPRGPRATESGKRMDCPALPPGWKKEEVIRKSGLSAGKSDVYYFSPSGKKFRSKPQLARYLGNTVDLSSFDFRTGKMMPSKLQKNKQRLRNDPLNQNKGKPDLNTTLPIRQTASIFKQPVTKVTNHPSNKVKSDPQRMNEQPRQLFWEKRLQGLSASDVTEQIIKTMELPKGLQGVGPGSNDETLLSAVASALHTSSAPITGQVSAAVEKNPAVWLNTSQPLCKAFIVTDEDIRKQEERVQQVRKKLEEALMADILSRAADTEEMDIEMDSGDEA
The depositor's hits bear a star; · = not tested or not shown. Only some compounds are listed: those with a hit (about 1.8% of all), similar ones and a draw of the others.

SMILES	TDP2 inh	UHRF1 binding	NSD2 HMT inh	LEDGF integ inh	CASP6 VEID inh	MBD2 inh
N#CC1=C2SCN(c3ccccc3)CN2C(=O)CC1c1cccs1 (centres undefined)	11	-9	0	0	·	3
CN1c2ccc(Br)cc2[C@@H]2[C@@H](CCN2C(=O)C2CCOCC2)[C@H]1CO	·	·	·	·	6	·
COCCn1c(C)cc(C(=O)COC(=O)c2ccc([N+](=O)[O-])o2)c1C	2	-3	15	5	2	-1
CC(C)CC#Cc1ccc2c(c1)O[C@@H](CN(C)Cc1ccccn1)[C@H](C)CN([C@@H](C)CO)S2(=O)=O	·	·	·	·	-2	·
C[C@H]1CN([C@@H](C)CO)C(=O)c2cccc(NC(=O)Nc3cccc4ccccc34)c2O[C@H]1CN(C)S(C)(=O)=O	·	·	·	·	0	·
C[C@@H]1CN([C@@H](C)CO)S(=O)(=O)c2ccc(C#Cc3ccccc3)cc2O[C@@H]1CN(C)S(=O)(=O)c1cn(C)cn1	·	·	·	·	0	·
C[C@H](CO)N1C[C@H](C)[C@H](CN(C)S(=O)(=O)c2cccs2)OCCCC[C@H](C)Oc2ccc(NC(=O)c3ccncc3)cc2C1=O	·	·	·	·	-1	·
O=C(O)Cc1ccc(C(=O)c2ccccc2)s1	3	0	2	0	·	-1
NC(=O)c1ccc(NCCc2ccco2)cc1	8	-1	·	3	4	1
CCNc1ccc2noc3c2c1C(=O)c1ccccc1-3	11	-35	-2	-11	·	-19
C[C@@H]1CN([C@@H](C)CO)S(=O)(=O)c2ccc(C3=CCCC3)cc2O[C@@H]1CN(C)S(=O)(=O)c1cn(C)cn1	·	·	·	·	1	·
O=C(CSc1nnnn1C1CCCCC1)Nc1ccc2c(c1)OCO2	-2	21*	0	3	·	5
CC(C)NC(=O)N(C)C[C@@H]1OCCCC[C@@H](C)Oc2ccc(NS(=O)(=O)c3ccc(Cl)cc3)cc2C(=O)N([C@@H](C)CO)C[C@H]1C	·	·	·	·	0	·
Brc1ccc2cccnc2c1	-4	2	-1	-2	·	1
Cc1ccc(-n2[nH]c3c4c(ccc3c2=O)C(=O)c2ccccc2C4=O)cc1	6	27*	3	-3	-3	4
COc1cccc(CN(C)C(=O)c2cccnc2SC)c1OC	5	26*	-2	-1	-5	9
Cc1oc2c(c1C(=O)O)C(=O)c1ccccc1C2=O	11	-7	·	7	58*	-13
COc1cc(OC)c(NC(=S)NCc2ccccc2)cc1Cl	-21	65*	2	-3	-2	3
Cc1ccc(NC(=O)CCC(=O)NNC(=O)COc2ccccc2)c(C)c1	16	0	·	1	41*	2
COc1ccc2c(c1)C(=O)N(c1ccccc1OC)C(=O)C2	0	2	3	-4	22	0
O=C(NC1CCSc2ccccc21)c1cc([N+](=O)[O-])ccc1N1CCOCC1 (centres undefined)	18	2	3	14*	-3	-2
CCc1ccc(N(C(=O)CNC(=O)c2ccco2)C(C(=O)NCC2CCCO2)c2ccccc2)cc1 (centres undefined)	-2	3	0	4	1	-2
S=c1[nH]nc(-c2cccnc2)n1/N=C/C=C/c1ccco1	2	0	6	0	39*	-1
COc1cccc(Nc2ccccc2C(=O)O)c1	-1	14	12	-1	-2	5
O=C1Cc2cc(S(=O)(=O)N3CCN(c4ccc(C(=O)O)cc4)CC3)ccc2N1	11	-1	·	-4	38*	-6
CCOc1ccc(/C=C2\SC(=S)N(CC(=O)N(CCO)C(C)(C)C)C2=O)cc1	7	35*	1	-2	1	4
COC(=O)C1=CN(Cc2ccccc2)C=C(C(=O)OC)C1c1ccc(O)c(OC)c1	2	-3	-3	3	0	-3
CC(C)OCCOc1ccc2oc(-c3ccco3)cc(=O)c2c1	4	15	0	0	35*	1

Screens (PubChem BioAssay)
